Test results reported in ChEMBL document CHEMBL5696442, “Discovery of type II inhibitors of TGFβ-activated kinase 1 (TAK1) and mitogen-activated protein kinase kinase kinase kinase 2 (MAP4K2)” (J Med Chem, 2015).
The source made the active and inactive calls. The rule behind the calls is not given here.

Experiments:
[1] = biological target: Serine/threonine-protein kinase PLK1 (Homo sapiens) (UniProt P53350); test: Inhibition of PLK1 Lys2 labeling site harbouring VIHRDLKLGNLFLNEDLEVK in human Huh-7 cell lysate at 1 uM by KiNativ Profiling analysis relative to control; format: subcellular
Serine/threonine-protein kinase PLK1 (Homo sapiens), sequence (P53350 whole entry): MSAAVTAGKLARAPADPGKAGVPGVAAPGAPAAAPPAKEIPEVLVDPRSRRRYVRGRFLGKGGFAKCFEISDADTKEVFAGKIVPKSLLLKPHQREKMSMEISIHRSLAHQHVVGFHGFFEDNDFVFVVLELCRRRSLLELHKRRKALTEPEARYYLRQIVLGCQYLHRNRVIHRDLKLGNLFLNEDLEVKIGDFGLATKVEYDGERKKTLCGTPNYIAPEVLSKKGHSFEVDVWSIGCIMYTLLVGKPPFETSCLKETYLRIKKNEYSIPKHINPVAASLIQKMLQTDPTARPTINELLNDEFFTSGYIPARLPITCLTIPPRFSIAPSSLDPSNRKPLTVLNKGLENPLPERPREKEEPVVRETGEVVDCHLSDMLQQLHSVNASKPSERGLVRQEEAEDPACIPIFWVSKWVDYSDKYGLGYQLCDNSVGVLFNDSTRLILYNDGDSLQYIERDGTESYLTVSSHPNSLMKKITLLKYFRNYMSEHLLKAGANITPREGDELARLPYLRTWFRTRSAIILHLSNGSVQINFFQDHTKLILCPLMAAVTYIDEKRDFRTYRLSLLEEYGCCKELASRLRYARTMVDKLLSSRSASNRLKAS

[2] = biological target: T1, Dual specificity mitogen-activated protein kinase kinase 6 (Homo sapiens) (UniProt P52564); test: Inhibition of MAP2K6 Lys2 labeling site in human Huh-7 cells at 1 uM by KiNativ Profiling analysis relative to control; format: cell-based
T1 sequence (whole entry): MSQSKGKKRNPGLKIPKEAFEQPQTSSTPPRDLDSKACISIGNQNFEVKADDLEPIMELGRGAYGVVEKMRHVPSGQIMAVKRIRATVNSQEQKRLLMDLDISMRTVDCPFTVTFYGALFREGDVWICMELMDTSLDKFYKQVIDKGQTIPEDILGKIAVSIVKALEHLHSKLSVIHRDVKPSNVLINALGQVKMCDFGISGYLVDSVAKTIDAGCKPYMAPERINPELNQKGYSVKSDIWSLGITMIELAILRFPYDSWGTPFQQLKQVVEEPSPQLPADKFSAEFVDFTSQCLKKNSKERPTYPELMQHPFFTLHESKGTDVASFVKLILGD

Ephrin type-A receptor 2 = Ephrin type-A receptor 2 (Homo sapiens, UniProt P29317); test: Inhibition of EphA2 ACT labeling site in human A-375 cells at 0.05 uM by KiNativ Profiling analysis relative to control; format: cell-based
Ephrin type-A receptor 2, sequence (P29317 whole entry): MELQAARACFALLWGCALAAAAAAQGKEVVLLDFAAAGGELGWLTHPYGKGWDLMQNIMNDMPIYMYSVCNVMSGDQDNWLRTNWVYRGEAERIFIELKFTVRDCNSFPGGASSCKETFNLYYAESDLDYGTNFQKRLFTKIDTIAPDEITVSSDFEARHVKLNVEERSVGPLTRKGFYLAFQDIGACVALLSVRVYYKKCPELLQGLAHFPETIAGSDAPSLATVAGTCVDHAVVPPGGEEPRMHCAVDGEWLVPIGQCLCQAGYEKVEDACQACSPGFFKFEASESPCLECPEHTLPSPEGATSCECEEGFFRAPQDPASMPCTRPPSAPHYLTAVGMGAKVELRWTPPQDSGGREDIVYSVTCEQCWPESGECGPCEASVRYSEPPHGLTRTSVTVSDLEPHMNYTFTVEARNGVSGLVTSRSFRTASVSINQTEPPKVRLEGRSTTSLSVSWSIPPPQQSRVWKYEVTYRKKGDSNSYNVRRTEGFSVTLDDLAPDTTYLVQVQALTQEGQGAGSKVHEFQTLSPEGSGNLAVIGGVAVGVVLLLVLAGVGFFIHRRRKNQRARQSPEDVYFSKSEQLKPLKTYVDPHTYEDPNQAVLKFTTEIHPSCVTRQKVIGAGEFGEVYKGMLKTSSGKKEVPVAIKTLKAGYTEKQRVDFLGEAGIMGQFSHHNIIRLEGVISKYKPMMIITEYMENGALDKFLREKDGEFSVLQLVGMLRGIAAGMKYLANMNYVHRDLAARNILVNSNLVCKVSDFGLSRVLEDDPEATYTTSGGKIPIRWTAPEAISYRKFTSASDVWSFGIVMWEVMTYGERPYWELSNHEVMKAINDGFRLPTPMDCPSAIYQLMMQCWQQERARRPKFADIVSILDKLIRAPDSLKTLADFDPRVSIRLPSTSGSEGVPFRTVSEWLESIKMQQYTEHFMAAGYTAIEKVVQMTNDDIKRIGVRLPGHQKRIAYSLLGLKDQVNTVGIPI

[3] = biological target: Rhodopsin kinase GRK1 (Homo sapiens) (UniProt Q15835); test: Inhibition of GRK1 (unknown origin) at 1 uM by Ambit Kinomescan binding assay relative to control; values are per cent of control
Rhodopsin kinase GRK1 (Homo sapiens), sequence (Q15835 whole entry): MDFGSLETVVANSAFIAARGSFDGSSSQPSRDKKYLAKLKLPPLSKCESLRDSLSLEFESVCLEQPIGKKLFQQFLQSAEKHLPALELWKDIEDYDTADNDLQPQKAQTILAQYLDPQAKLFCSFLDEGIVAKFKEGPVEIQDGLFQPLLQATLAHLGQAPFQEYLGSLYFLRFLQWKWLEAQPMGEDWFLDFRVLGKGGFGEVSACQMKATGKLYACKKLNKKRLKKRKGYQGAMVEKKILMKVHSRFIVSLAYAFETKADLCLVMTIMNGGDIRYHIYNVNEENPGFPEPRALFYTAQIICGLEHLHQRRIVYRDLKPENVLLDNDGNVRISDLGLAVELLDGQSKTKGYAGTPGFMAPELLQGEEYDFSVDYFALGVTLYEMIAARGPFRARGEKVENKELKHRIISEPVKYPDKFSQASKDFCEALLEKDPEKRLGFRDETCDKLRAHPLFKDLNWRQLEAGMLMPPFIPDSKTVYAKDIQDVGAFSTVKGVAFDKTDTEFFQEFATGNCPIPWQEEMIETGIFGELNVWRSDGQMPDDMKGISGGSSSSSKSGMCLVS

[4] = test system: Tyrosine-protein kinase ABL1 (Homo sapiens), P00519 [Q252H]; test: Inhibition of phosphorylated ABL1 Q252H mutant (unknown origin) at 1 uM by Ambit Kinomescan binding assay relative to control; values are per cent of control
[5] = biological target: Mitogen-activated protein kinase kinase kinase kinase 4 (Homo sapiens, UniProt O95819); test: Inhibition of ZC1 Lys2 labeling site in human A-375 cells at 5 uM by KiNativ Profiling analysis relative to control; format: cell-based
Mitogen-activated protein kinase kinase kinase kinase 4, sequence (O95819 2-1239 limits assumed): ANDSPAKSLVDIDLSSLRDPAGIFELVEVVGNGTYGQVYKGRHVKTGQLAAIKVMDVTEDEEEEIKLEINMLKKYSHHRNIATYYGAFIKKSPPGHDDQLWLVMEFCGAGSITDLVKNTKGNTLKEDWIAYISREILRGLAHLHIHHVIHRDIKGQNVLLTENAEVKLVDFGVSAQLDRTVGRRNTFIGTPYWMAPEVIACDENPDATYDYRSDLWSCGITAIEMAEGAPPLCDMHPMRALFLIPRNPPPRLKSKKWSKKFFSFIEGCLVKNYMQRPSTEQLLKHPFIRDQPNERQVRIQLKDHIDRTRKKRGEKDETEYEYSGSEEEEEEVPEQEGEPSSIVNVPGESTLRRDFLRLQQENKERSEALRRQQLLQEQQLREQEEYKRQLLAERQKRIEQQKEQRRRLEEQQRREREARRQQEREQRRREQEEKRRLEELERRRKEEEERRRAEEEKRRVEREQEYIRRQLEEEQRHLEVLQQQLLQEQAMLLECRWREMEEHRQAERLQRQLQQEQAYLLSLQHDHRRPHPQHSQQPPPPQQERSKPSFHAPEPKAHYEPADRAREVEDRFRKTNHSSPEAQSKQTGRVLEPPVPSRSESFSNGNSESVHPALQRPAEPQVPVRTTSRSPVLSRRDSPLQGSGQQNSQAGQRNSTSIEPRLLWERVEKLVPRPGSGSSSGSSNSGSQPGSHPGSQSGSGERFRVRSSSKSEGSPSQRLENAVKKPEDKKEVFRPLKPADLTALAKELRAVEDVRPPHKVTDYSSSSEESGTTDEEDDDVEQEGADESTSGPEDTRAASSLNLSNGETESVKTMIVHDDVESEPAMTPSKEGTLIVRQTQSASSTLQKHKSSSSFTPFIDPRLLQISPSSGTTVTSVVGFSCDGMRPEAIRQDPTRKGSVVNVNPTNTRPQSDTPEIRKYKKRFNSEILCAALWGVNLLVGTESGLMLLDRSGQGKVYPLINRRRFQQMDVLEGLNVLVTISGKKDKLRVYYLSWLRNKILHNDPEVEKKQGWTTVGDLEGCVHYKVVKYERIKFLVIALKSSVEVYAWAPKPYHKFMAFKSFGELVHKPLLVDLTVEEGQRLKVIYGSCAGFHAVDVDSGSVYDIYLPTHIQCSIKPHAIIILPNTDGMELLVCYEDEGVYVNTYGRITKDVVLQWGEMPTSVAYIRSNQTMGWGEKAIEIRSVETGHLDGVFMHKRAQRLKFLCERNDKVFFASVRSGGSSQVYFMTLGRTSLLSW

[6] = biological target: Tyrosine-protein kinase receptor UFO (Homo sapiens) (UniProt P30530); test: Inhibition of AXL ACT labeling site in human A-375 cells at 0.5 uM by KiNativ Profiling analysis relative to control; format: cell-based
Tyrosine-protein kinase receptor UFO (Homo sapiens), sequence (P30530 whole entry): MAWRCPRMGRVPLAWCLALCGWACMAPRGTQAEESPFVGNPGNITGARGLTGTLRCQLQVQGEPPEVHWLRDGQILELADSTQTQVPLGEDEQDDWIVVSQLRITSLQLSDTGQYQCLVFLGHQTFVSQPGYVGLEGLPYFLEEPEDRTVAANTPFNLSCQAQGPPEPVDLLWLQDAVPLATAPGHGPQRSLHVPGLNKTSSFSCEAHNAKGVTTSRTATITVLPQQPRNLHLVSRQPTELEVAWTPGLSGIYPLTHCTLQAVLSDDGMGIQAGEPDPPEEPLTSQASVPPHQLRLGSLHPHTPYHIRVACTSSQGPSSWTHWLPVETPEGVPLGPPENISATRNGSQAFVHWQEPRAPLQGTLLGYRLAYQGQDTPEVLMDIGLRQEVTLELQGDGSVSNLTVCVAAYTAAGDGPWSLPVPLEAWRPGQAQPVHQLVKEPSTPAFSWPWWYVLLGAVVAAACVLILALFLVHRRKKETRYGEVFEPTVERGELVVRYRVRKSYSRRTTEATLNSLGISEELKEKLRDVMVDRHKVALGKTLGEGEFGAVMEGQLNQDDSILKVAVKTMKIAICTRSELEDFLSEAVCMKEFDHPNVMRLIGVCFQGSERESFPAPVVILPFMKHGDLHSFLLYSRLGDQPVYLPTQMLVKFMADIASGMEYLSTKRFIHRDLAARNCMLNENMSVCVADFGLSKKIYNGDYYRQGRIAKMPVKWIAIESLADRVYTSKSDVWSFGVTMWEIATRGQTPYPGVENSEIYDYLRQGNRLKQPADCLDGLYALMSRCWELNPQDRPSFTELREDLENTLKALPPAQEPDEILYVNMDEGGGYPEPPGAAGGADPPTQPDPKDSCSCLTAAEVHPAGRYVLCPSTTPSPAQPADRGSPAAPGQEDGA
Outline: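 Live A375 melanoma cells were treated with compound at 5 or 0.5 μM, then lysed. Lysates were labeled with a lysine-reactive ATP or ADP-biotin probe. Read-out was the compound's protection of kinase labeling sites from probe labeling (KiNativ).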

[7] = biological target: RAC-alpha serine/threonine-protein kinase (Homo sapiens) (UniProt P31749); test: Inhibition of AKT1 (unknown origin) at 10 uM by Ambit Kinomescan binding assay
[8] = biological target: Non-receptor tyrosine-protein kinase TNK1 (Homo sapiens) (UniProt Q13470); test: Inhibition of TNK1 (unknown origin) at 10 uM by Ambit Kinomescan binding assay relative to control; values are per cent of control
Non-receptor tyrosine-protein kinase TNK1 (Homo sapiens), sequence (Q13470 whole entry): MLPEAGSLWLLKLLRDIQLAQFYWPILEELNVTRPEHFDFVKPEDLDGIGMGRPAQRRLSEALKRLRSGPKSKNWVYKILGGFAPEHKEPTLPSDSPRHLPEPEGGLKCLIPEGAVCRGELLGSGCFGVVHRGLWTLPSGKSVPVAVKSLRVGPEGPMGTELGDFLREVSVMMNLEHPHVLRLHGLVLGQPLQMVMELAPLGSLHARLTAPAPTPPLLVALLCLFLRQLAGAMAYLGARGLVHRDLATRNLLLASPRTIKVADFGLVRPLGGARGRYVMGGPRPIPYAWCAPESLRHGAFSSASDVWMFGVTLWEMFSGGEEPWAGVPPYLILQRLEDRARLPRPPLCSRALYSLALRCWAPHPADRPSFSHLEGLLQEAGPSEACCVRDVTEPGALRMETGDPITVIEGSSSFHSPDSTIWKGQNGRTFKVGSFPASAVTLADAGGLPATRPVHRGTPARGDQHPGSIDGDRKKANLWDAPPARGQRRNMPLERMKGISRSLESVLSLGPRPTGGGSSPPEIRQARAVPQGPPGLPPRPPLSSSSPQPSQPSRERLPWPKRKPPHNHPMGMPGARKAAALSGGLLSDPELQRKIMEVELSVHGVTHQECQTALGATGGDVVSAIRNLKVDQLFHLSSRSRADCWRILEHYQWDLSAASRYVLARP

[9] = biological target: T2, Mitogen-activated protein kinase kinase kinase 5 (Homo sapiens) (UniProt Q99683); test: Inhibition of MAP3K5 Lys1 labeling site harbouring IAIKEIPERDSR in human A-375 cells at 5 uM by KiNativ Profiling analysis relative to control; format: cell-based
T2 sequence (whole entry): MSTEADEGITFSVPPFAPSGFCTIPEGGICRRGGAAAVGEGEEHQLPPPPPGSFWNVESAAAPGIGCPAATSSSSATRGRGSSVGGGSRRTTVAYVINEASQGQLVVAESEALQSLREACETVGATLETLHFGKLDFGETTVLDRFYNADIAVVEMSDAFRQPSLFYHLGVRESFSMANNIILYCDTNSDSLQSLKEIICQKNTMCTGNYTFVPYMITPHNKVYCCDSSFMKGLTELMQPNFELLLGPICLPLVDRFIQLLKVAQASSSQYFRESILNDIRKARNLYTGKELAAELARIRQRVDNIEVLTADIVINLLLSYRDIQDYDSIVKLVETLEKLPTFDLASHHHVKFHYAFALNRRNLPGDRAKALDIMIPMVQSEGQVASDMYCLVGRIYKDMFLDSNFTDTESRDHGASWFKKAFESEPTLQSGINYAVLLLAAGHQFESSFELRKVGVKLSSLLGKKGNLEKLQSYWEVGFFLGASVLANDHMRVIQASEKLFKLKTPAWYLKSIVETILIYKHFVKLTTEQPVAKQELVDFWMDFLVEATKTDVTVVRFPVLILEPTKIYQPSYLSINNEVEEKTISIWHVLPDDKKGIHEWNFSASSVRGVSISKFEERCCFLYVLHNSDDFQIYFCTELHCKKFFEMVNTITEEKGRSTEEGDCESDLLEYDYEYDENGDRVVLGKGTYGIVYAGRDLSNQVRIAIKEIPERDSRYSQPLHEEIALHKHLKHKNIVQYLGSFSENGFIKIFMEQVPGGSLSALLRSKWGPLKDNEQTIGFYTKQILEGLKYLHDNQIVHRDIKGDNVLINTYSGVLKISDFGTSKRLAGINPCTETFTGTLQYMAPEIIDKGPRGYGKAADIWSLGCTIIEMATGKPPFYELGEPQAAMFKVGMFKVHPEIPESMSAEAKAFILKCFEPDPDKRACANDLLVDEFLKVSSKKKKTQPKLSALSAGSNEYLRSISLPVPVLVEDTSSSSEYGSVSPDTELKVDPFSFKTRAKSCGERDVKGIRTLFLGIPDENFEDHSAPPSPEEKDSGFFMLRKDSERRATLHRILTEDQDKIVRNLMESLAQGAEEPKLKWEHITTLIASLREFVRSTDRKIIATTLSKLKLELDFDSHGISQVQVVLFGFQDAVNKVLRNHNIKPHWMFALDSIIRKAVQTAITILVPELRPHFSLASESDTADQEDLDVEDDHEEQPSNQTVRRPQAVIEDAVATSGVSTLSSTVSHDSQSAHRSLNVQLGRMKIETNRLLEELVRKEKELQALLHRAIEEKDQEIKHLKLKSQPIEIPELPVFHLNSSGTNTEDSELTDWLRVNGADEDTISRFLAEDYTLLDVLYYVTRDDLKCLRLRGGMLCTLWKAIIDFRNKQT

[10] = biological target: PKC alpha and beta-2 (Homo sapiens) (UniProt P17252+P05771); test: Inhibition of PKCalpha/beta K2 labeling site in human Huh-7 cells at 1 uM by KiNativ Profiling analysis relative to control; format: cell-based
[11] = biological target: Rho-associated protein kinase 1 (Homo sapiens) (UniProt Q13464); test: Inhibition of ROCK1 in human Huh-7 cells at 1 uM by KiNativ Profiling analysis relative to control; format: cell-based
[12] = biological target: TRAF2 and NCK-interacting protein kinase (Homo sapiens) (UniProt Q9UKE5); test: Inhibition of ZC2/TNIK K2 labeling site in human Huh-7 cells at 1 uM by KiNativ Profiling analysis relative to control; format: cell-based

CNc1cc(Oc2cc(C(=O)Nc3cc(N4CCN(C)CC4)cc(C(F)(F)F)c3)ccc2C)ncn1
inhibition [1]: 10.8%
inhibition [2]: -1.5%

CCN1CCN(Cc2ccc(NC(=O)c3ccc(C)c(/C=C/c4cnc5[nH]ccc5c4OC)c3)cc2C(F)(F)F)CC1
inhibition (Ephrin type-A receptor 2): 83.7%
residual activity [3]: 100%
percent of control [4]: 1.2%

CCN1CCN(Cc2ccc(NC(=O)c3ccc(C)c(Oc4ccnc5[nH]ccc45)c3)cc2C(F)(F)F)CC1
inhibition [5]: 92.7%
inhibition [6]: 2.3%
inhibition [7]: inactive
residual activity [8]: 0.35%
inhibition [9]: -3.2%
inhibition [10]: 8.8%
inhibition [11]: -5.5%
inhibition [12]: 23%
